In series [1] the target is T1, D(2) dopamine receptor (Homo sapiens, UniProt P14416). Description: Displacement of [3H]spiroperidol from human cloned dopaminergic D2 receptor expressed in rat C6 cells at 10 uM. In kind it is cell-based. A digest of the protocol:
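Buffer was 50 mM Tris, 10 mM MgCl2, 1 mM EDTA, pH 7.4. Incubated 60 min at 27 °C, then filtered on PEI-soaked GF/C. Nonspecific binding with 10 µM haloperidol.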

Another series addresses ABCB1 (Homo sapiens, UniProt P08183). Description: Activation of ABCB1 in human Caco-2 cells assessed as ATPase activation at 100 uM after 2 hrs.
In series [2] the target is T2, 5-hydroxytryptamine receptor 1A (Homo sapiens, UniProt P08908).
T2 sequence (P08908 whole entry): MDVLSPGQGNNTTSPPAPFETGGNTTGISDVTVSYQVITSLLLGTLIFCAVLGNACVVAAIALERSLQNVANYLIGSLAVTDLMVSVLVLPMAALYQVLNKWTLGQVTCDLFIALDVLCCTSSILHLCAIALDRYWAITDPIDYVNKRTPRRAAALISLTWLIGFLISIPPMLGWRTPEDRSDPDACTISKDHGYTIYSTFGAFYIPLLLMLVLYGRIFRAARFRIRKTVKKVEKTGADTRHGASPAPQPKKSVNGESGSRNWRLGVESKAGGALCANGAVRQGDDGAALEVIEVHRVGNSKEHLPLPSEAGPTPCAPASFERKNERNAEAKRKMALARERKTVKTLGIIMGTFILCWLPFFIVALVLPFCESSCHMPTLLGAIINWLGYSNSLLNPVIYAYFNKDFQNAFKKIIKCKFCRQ
Description: Displacement of [3H]8-OH-DPAT from human cloned 5-HT1A receptor expressed in human HeLa cells. The class given is cell-based. A digest of the protocol: (§1)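 Compounds at 0.1 nM–10 µM in 50 mM Tris-HCl pH 7.4, 5 mM MgSO4, 120 min at 37 °C. Filtered on PEI-soaked GF/C. Nonspecific binding with 10 µM 8-OH-DPAT. […] Mean of three experiments, triplicate samples.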

The target of series [3] is T3, 5-hydroxytryptamine receptor 1A (Homo sapiens) (UniProt P08908).
T3 sequence (whole entry): T2 sequence (P08908 whole entry)
Kind of series: Displacement of [3H]8-OH-DPAT from human cloned 5-HT1A receptor expressed in human HeLa cells at 10 uM. In kind it is cell-based. The procedure, abridged:
as §1

A further series deals with Caco-2. Kind of series: Ratio of apparent permeability from basolateral to apical over apical to basolateral side of human Caco-2 cells after 120 mins by UV-visible spectroscopy. The conditions noted are these: caco-2, 2 h.
In series [4] the target is T4, ATP-dependent translocase ABCB1 (Homo sapiens, UniProt P08183). Kind of series: Inhibition of ABCB1 transfected in MDCK cells assessed as increase in calcein-AM accumulation. In kind it is cell-based.
T4 sequence (P08183 whole entry): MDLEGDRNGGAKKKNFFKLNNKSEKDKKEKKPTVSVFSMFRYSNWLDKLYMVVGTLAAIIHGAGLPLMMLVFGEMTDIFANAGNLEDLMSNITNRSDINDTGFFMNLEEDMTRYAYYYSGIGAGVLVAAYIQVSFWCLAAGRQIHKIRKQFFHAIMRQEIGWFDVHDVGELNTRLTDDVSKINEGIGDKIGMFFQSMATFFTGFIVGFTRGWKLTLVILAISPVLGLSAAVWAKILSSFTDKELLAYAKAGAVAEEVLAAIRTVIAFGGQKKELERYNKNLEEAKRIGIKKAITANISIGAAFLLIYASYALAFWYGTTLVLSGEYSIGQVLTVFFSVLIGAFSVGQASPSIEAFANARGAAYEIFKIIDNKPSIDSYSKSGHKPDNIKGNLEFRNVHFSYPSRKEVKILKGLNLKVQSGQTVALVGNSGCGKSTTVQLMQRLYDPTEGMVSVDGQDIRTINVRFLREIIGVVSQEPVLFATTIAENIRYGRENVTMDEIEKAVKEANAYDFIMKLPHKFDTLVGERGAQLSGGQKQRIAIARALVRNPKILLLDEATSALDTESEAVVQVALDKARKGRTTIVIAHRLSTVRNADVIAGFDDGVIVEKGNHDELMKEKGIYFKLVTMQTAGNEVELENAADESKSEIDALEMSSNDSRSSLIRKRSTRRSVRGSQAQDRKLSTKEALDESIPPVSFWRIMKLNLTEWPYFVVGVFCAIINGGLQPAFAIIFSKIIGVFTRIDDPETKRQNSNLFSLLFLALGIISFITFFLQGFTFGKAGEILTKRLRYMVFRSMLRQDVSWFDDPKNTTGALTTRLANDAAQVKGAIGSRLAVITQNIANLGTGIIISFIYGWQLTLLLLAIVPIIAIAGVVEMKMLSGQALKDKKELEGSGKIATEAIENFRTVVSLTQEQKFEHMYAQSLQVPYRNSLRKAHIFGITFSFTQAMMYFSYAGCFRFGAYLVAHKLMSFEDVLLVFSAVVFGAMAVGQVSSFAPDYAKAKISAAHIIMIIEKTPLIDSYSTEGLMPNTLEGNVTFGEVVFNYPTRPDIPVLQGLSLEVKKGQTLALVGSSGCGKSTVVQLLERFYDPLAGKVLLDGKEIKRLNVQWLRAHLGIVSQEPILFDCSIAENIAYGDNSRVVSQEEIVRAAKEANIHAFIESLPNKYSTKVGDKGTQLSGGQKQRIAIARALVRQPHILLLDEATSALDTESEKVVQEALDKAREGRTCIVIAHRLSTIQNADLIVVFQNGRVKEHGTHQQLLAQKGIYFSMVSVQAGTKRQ
The target of series [5] is T1, D(2) dopamine receptor. Kind of series: Displacement of [3H]spiroperidol from human cloned dopaminergic D2 receptor expressed in rat C6 cells. In kind it is cell-based.
Series [6] addresses T4, ATP-dependent translocase ABCB1. Description: Inhibition of ABCB1-mediated [3H]vinblastine transportation in human Caco-2 cells. In kind it is cell-based. A digest of the protocol: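 Caco-2 monolayers grown 21 days (TEER >800 Ω × cm²). 20 nM [3H]vinblastine added to the basolateral side with or without compound (200 nM–400 µM) for 120 min at 37 °C. Appearance on the apical side measured by scintillation counting. IC50 from nonlinear fit. Mean of three experiments, triplicate samples.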

The target of another series is T5, ABCG2 (Homo sapiens, UniProt Q9UNQ0).
T5 sequence (Q9UNQ0 whole entry): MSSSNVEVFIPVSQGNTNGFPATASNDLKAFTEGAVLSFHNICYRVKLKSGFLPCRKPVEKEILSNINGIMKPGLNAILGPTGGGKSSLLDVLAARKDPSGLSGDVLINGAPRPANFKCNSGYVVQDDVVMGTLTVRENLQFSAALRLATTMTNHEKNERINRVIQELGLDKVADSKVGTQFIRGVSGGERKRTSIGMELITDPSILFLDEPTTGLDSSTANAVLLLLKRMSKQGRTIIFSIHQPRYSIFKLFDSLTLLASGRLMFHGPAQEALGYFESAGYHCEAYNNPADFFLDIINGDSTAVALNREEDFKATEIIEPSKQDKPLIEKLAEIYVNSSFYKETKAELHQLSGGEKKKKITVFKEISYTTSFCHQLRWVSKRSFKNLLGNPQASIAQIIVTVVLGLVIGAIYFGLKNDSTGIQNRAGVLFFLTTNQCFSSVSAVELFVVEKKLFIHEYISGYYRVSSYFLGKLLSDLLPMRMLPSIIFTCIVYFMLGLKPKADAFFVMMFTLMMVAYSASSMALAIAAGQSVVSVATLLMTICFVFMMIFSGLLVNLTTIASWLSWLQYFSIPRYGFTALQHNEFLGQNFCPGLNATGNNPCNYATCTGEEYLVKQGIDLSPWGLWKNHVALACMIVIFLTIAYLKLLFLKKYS
Description: Inhibition of ABCG2 in human Caco-2 cells assessed as [3H]mithoxatrone accumulation at 100 uM. The conditions noted are these: probe [3H]mithoxatrone. In kind it is cell-based. A digest of the protocol:
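Caco-2 monolayers grown 21 days (TEER >800 Ω × cm²). 20 nM [3H]mitoxantrone added basolaterally with or without compound at 100 µM, 120 min at 37 °C. Apical appearance measured by scintillation counting. Result is % inhibition from the radioactivity difference with and without compound.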

The target of series [7] is T4, ATP-dependent translocase ABCB1. Description: Inhibition of ABCB1 in human Caco-2 cells assessed as ATPase activation at 100 uM after 2 hrs. In kind it is cell-based. The note with it: caco-2, 2 h. A digest of the protocol:
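Caco-2 cells seeded at 2 × 10⁴ cells/well and held overnight at 37 °C, 5% CO2. Exposed to compound in complete medium for 2 h at 37 °C. Cells then lysed and ATP read by luciferase luminescence after 10 min dark adaptation. Tested at 100 µM; a positive response is reported as a percentage.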

The target is the same in series [8]. Description: Inhibition of ABCB1.
For series [9], the target named is T6, Broad substrate specificity ATP-binding cassette transporter ABCG2 (Homo sapiens, UniProt Q9UNQ0).
T6 sequence (Q9UNQ0 whole entry): T5 sequence (Q9UNQ0 whole entry)
Description: Inhibition of ABCG2.

T1 sequence (P14416 whole entry): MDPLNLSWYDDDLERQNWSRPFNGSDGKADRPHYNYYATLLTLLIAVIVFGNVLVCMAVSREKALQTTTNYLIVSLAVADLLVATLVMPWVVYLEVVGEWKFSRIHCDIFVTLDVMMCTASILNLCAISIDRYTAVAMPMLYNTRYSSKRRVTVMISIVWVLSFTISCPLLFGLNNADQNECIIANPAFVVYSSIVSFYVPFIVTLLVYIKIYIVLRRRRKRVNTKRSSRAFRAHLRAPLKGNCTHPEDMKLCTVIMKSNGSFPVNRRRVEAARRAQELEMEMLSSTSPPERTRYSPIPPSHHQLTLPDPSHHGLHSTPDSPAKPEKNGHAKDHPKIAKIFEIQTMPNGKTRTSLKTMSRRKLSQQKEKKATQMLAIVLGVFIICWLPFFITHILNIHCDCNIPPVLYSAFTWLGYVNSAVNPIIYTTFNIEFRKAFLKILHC
ABCB1, sequence (P08183 whole entry): as the sequence (P08183 whole entry) above

Regarding `COc1cccc(CCc2ccccc2OCCN2CCc3cc(OC)c(OC)cc3C2)c1`, the inhibition on D(2) dopamine receptor [1] turned out to be 12%; in series [3], 26%. Besides, the activation at 2 h, 100 µM at ABCB1 is 55%. The Ki was more than 5000 nM in [2] and more than 1000 nM at D(2) dopamine receptor [5]. The Ratio in the series with Caco-2 stood at 6.4. The figures for the IC50 in [4] and in series [6] were 780 nM and 750 nM, respectively.

With `COc1cccc(CCc2ccccc2OCCCCN2CCN(c3ncccn3)CC2)c1`, the inhibition at 100 µM at ABCG2 worked out at 16%. For the same compound, the Activity entry in series [7] was “Not Active”. Further, the Ki came out at 558 nM in series [2] and 854 nM at D(2) dopamine receptor [5]. Besides, the Ratio in the series on Caco-2 turned out to be 8.2. The IC50 is 1170 nM in series [4] and 200 nM in series [6].

For the compound `COc1cccc(CCc2ccccc2NCc2cccc(OC)c2OC)c1`, the concentration for half-maximal inhibition (IC50) in [8] worked out at 85 nM; in [9], 1500 nM.

Take `COc1cccc(CCc2ccccc2OCCCCN2CCN(c3cccc(C(F)(F)F)c3)CC2)c1`: on ABCG2, the inhibition at 100 µM was determined as 24%. The Activity entry in series [7] is listed as “Not Active”. Besides, the results for the inhibition (at D(2) dopamine receptor [1]; in [3]) were 27% and 36%, respectively. Besides, the Ki was more than 5000 nM in [2] and more than 1000 nM at D(2) dopamine receptor [5]. The Ratio with Caco-2 worked out at 4.4. In addition, the IC50 in series [4] was 1790 nM; in [6], 750 nM.

`COc1cccc(CCc2ccccc2OCc2ccc(OC)c(OC)c2)c1`: the half-inhibitory concentration (IC50) in series [8] stood at 650 nM; in series [9] it was 150000 nM.

As for `COc1cccc(CCc2ccccc2NCc2ccc(OC)c(OC)c2)c1`, the IC50 in series [8] was found to be 180 nM; in series [9] it was 500 nM.

With `COc1cccc(CCc2ccccc2OCc2cccc(OC)c2OC)c1`, in [9], the IC50 amounted to 120000 nM.

As for `COc1cccc(CCc2ccccc2OCCCCCN2CCc3cc(OC)c(OC)cc3C2)c1`, the inhibition at D(2) dopamine receptor [1] came out at 18%; in series [3] it was 22%. Also, the activation at 2 h, 100 µM at ABCB1 stood at 20%. Besides, the Ki in series [2] is more than 5000 nM; at D(2) dopamine receptor [5] it was more than 1000 nM. Besides, the Ratio in the series with Caco-2 is 4.9. In addition, the results for the half-maximal inhibitory concentration (IC50) in [4] and in series [6] were 110 nM and 350 nM, respectively.

Regarding `COc1cccc(CCc2ccccc2OCCCCN2CCN(C)CC2)c1`, in series [7], the Activity entry is recorded as “Not Active”. In addition, the inhibition came out at 14% on D(2) dopamine receptor [1] and 38% in series [3]. Moreover, the Ki in series [2] is more than 5000 nM; at D(2) dopamine receptor [5] it was more than 1000 nM. Moreover, in the series with Caco-2, the Ratio was 6.3. For the same compound, the IC50 was 4780 nM in series [4] and 150 nM in series [6].

Source of the values: ChEMBL document CHEMBL1140844, “2-[(3-Methoxyphenylethyl)phenoxy]-based ABCB1 inhibitors: effect of different basic side-chains on their biological properties” (J Med Chem, 2008).
